Laboratory results as given in ChEMBL document CHEMBL1127425, “Latent alkyl isocyanates as inhibitors of aldehyde dehydrogenase in vivo” (1994).

Assays:
Rattus norvegicus = assay: Compound was evaluated for blood acetaldehyde levels elicited by compound after ethanol administration to rat; format: functional
Procedure, shortened: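 Fasted male Sprague-Dawley rats (160–200 g) got test agent at 1.0 mmol/kg ip at time zero, suspended in 2% aqueous CMC (peanut oil for the trifluoroacetyl pro-prodrug and N1-EtCP). Ethanol 2.0 g/kg ip followed at 2 h. Rats were killed 1 h after ethanol and blood AcH was measured. Chlorpropamide served as positive control and vehicle alone as control. Groups of three were used, repeated with three more when active. Results are mean ± SEM, ANOVA with Newman-Keuls.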

[1] = target: Aldehyde dehydrogenase, mitochondrial (Rattus norvegicus) (UniProt P11884); assay: Compound was evaluated for inhibition of class II aldehyde dehydrogenase in intact rat liver mitochondria in vitro at 1 mM
[2] = target: Aldehyde dehydrogenase, mitochondrial ALDH2 (Rattus norvegicus) (UniProt P11884); assay: Evaluated for inhibition of class II mitochondrial Aldehyde dehydrogenase (ALDH) in osmotically disrupted mitochondria from rat; conditions: concentration not given here
[3] = target: Aldehyde dehydrogenase, mitochondrial ALDH2 (Rattus norvegicus) (UniProt P11884); assay: Evaluated for inhibition of hepatic mitochondrial Aldehyde dehydrogenase (ALDH) from rat; conditions: concentration not given here

Chain of Aldehyde dehydrogenase, mitochondrial ALDH2 (Rattus norvegicus) (P11884 whole entry, looked up): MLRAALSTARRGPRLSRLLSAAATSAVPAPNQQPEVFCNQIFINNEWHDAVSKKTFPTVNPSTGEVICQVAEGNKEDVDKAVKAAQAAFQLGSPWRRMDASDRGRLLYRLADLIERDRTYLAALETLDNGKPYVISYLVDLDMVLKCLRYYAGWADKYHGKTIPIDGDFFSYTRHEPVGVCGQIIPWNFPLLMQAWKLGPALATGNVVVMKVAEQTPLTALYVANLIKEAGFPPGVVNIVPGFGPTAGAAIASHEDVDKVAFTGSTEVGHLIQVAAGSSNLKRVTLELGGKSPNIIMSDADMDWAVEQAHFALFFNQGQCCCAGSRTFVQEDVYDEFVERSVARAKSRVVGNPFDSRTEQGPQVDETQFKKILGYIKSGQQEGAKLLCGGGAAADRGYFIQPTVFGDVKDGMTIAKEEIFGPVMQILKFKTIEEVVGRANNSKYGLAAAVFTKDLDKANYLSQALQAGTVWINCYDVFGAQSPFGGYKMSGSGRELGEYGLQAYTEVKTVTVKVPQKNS

Row | Structure (SMILES) | Acetaldehyde level (Rattus norvegicus) [µM] | further results
1 | CCCNC(=O)N1C(=O)c2ccccc2S1(=O)=O | ~500 | –
2 | CCCNC(=O)n1c(=O)cc[nH]c1=O | 700 | –
3 | CCCNC(=O)N(C)S(=O)(=O)c1ccc(Cl)cc1 | – | Inhibition [1]: 49%; inhibition [2]: 74%
4 | CCCN1C(=O)CN(S(=O)(=O)c2ccc(Cl)cc2)C1=O | 20 | –
5 | CCCNC(=O)N(CC)S(=O)(=O)c1ccc(Cl)cc1 | ~410 | inhibition [3]: 78%
6 | CCCNC(=O)N1C(=O)CNC1=O | ~0 | –
7 | C=CCN(C(=O)NCCC)S(=O)(=O)c1ccc(Cl)cc1 | ~750 | –
8 | CCCN(C(=O)N(CC)S(=O)(=O)c1ccc(Cl)cc1)C(=O)C(F)(F)F | ~450 | –
9 | CCCNC(=O)SCc1ccccc1 | 550 | –
10 | CCCNC(=O)NS(=O)(=O)c1ccc(Cl)cc1 [CHLORPROPAMIDE] | ~170 | –
